Measurements: ChEMBL document CHEMBL1155976, “Synthesis and preliminary pharmacological evaluation of imidazo[2,1-f]purine-2,4-dione derivatives” (Eur J Med Chem, 2009)
Active and inactive are the calls of the source. The calls are words filed in the database; no cut-off is given here.

Tests used:
[1] = biological target: T1, 5-hydroxytryptamine receptor 1A (Rattus norvegicus, UniProt P19327); test: Displacement of [3H]8-OH-DPAT from 5HT1A receptor in rat cerebral cortex after 15 mins by liquid scintillation counting; assay type: tissue-based
T1 sequence (P19327 whole entry): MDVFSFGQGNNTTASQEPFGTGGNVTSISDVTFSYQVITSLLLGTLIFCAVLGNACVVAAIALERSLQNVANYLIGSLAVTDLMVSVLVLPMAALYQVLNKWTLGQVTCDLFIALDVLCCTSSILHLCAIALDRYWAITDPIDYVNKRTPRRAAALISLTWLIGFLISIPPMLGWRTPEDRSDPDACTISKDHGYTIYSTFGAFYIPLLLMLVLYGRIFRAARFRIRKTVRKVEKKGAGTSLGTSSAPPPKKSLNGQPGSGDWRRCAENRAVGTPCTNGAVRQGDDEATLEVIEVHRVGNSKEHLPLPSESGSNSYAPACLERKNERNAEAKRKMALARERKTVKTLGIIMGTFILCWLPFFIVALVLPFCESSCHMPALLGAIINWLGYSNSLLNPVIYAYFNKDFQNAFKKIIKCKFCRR

D(2) dopamine receptor = D(2) dopamine receptor (Rattus norvegicus, UniProt P61169); test: Displacement of [3H]spiperone from dopamine D2 receptor in rat striatum membrane after 30 mins by liquid scintillation counting; assay type: cell membranes
Procedure, shortened: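 Rat striatum homogenised in 50 mM potassium phosphate pH 7.4 and spun twice at 20000 × g. Membranes (3 mg wet weight) incubated with 1 nM [3H]-spiperone and test agent in 0.5 ml for 30 min at 37 °C. Nonspecific binding with (+)butaclamol. GF/B filtration, two washes with ice-cold buffer, scintillation counting; Ki from ≥3 experiments, 10 concentrations in triplicate.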

[2] = biological target: 5-hydroxytryptamine receptor 2A (Rattus norvegicus, UniProt P14842); test: Displacement of [3H]ketanserin from 5HT2A receptor in rat cerebral cortex after 20 mins by liquid scintillation counting; assay type: tissue-based
Procedure, shortened: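 Rat cerebral cortex homogenised in 50 mM Tris-HCl pH 7.7, spun at 32000 × g, preincubated 10 min at 37 °C, resuspended in 50 volumes. Incubated with 0.6 nM [3H]-ketanserin and test agent (10^-10 to 10^-4 M) at 37 °C for 20 min; mianserin as displacer. GF/B filtration, scintillation counting; Ki from ≥3 experiments, 10 concentrations in triplicate.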

Rattus norvegicus [3] = test: Behavioral activity in Wistar rat assessed as induction of lower lip retraction at 10 to 20 mg/kg, ip; assay type: functional, organism-based
Procedure, shortened: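 Male Wistar rats (290–310 g); agent ip in 1% Tween 80 at 2 ml/kg. Rats housed singly in cages and scored 15, 30 and 45 min after dosing: 0 = lower incisors not visible, 0.5 = partly, 1 = fully visible. Maximum total score 3 per rat.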

Mus musculus [4] = test: Agonist activity at 5HT1A receptor in Swiss albino mouse assessed as decrease in rectal temperature at 5 mg/kg, ip after 30 mins; assay type: functional, organism-based; set-up: dose 5 mg/kg
Procedure, shortened: (§1)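 Male Albino Swiss mice (24–28 g), free food and water, room at 20 ± 1 °C; test agent suspended in 1% aqueous Tween 80, given ip at 10 ml/kg. Rectal temperature read with a thermometer at 30, 60, 90 and 120 min after dosing. Result expressed as Δt from basal temperature taken at the start; six to ten animals per group, each used once.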

Mus musculus [5] = test: Agonist activity at 5HT1A receptor in Swiss albino mouse assessed as decrease in rectal temperature at 5 mg/kg, ip after 90 mins; assay type: functional, organism-based; set-up: dose 5 mg/kg; procedure, shortened: as §1
Mus musculus [6] = test: Agonist activity at 5HT1A receptor in Swiss albino mouse assessed as decrease in rectal temperature at 10 mg/kg, ip after 60 mins in presence of WAY 100635 administered 15 mins before drug challenge; assay type: functional, organism-based; set-up: dose 10 mg/kg
Procedure, shortened: (§2)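 Male Albino Swiss mice (24–28 g). WAY 100635 (0.1 mg/kg, sc, in distilled water) given 15 min before test agent (ip, suspended in 1% Tween 80, 10 ml/kg). Rectal temperature recorded 30 and 60 min after test agent injection. Expressed as Δt versus basal temperature at the start of the experiment.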

Mus musculus [7] = test: Agonist activity at 5HT1A receptor in Swiss albino mouse assessed as decrease in rectal temperature at 10 mg/kg, ip after 30 mins in presence of WAY 100635 administered 15 mins before drug challenge; assay type: functional, organism-based; set-up: dose 10 mg/kg; procedure, shortened: as §2
Mus musculus [8] = test: Agonist activity at 5HT1A receptor in Swiss albino mouse assessed as decrease in rectal temperature at 5 mg/kg, ip after 60 mins; assay type: functional, organism-based; set-up: dose 5 mg/kg; procedure, shortened: as §1
Mus musculus [9] = test: Agonist activity at 5HT1A receptor in Swiss albino mouse assessed as decrease in rectal temperature at 10 mg/kg, ip after 120 mins; assay type: functional, organism-based; set-up: dose 10 mg/kg; procedure, shortened: as §1
Mus musculus [10] = test: Agonist activity at 5HT1A receptor in Swiss albino mouse assessed as decrease in rectal temperature at 10 mg/kg, ip after 30 mins; assay type: functional, organism-based; set-up: dose 10 mg/kg; procedure, shortened: as §1
Mus musculus [11] = test: Agonist activity at 5HT1A receptor in ip dosed Swiss albino mouse assessed as decrease in rectal temperature; assay type: functional, organism-based; procedure, shortened: as §1
Mus musculus [12] = test: Agonist activity at 5HT1A receptor in Swiss albino mouse assessed as decrease in rectal temperature at 10 mg/kg, ip after 90 mins; assay type: functional, organism-based; set-up: dose 10 mg/kg; procedure, shortened: as §1
Rattus norvegicus [13] = test: Behavioral activity in Wistar rat assessed as reduction of 8-OH-DPAT-induced lower lip retraction at 10 to 20 mg/kg, ip administered 45 mins before 8-OH-DPAT challenge; assay type: functional, organism-based
Mus musculus [14] = test: Agonist activity at 5HT1A receptor in Swiss albino mouse assessed as decrease in rectal temperature at 10 mg/kg, ip after 60 mins; assay type: functional, organism-based; set-up: dose 10 mg/kg; procedure, shortened: as §1
Mus musculus [15] = test: Agonist activity at 5HT1A receptor in Swiss albino mouse assessed as decrease in rectal temperature at 5 mg/kg, ip after 120 mins; assay type: functional, organism-based; set-up: dose 5 mg/kg; procedure, shortened: as §1
Mus musculus [16] = test: Antidepressant activity in Swiss albino mouse assessed as reduction of immobility time at 20 mg/kg, ip administered 30 mins before test by forced swimming test; assay type: functional; conditions: route intraperitoneal
Procedure, shortened: (§3)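 Male Albino Swiss mice (24–28 g); agent suspended in 1% aqueous Tween 80, ip 10 ml/kg, 30 min before the test. Total immobility time scored over the last 4 min of a 6-min swim session. n = 8–10 mice per group; mean ± SEM, compared with vehicle.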

Mus musculus [17] = test: Antidepressant activity in Swiss albino mouse assessed as reduction of immobility time at 30 mg/kg, ip administered 30 mins before test by forced swimming test; assay type: functional; conditions: route intraperitoneal; procedure, shortened: as §3
Mus musculus [18] = test: Anxiolytic activity in Swiss albino mouse assessed as number of punished crossings at 20 mg/kg, ip. administered 30 mins before test measured for 60s by four plate test; assay type: functional
Procedure, shortened: (§4)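 Male Albino Swiss mice. Box with four metal floor plates separated by 4 mm gaps; 120 V between adjacent plates for 0.5 s delivered on crossing. Mice explored 15 s before testing. Agent (ip, 1% Tween 80) given 30 min before the test. Punished crossings counted; n = 10 mice per group, mean ± SEM.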

Mus musculus [19] = test: Anxiolytic activity in Swiss albino mouse assessed as number of punished crossings at 30 mg/kg, ip administered 30 mins before test measured for 60s by four plate test; assay type: functional; conditions: route intraperitoneal; procedure, shortened: as §4
Mus musculus [20] = organism: Mus musculus; conditions: Swiss albino, 20 mg/kg
Mus musculus [21] = test: Sedative activity in Swiss albino mouse assessed as reduction on spontaneous locomotor activity at 20 mg/kg, ip administered 30 mins before test measured for 6 mins; assay type: ADME, organism-based; set-up: dose 20 mg/kg, route intraperitoneal; conditions: in vivo, 0.1 h
Procedure, shortened: (§5)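 Male Albino Swiss mice (24–28 g); agent ip in 1% Tween 80, 30 min before the test. Locomotor activity counted as number of crossings during 6-min and 30-min sessions. n = 8–10 mice per group; mean ± SEM versus vehicle.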

Mus musculus [22] = organism: Mus musculus; conditions: Swiss albino, 20 mg/kg; remark: listed apart in the source
Mus musculus [23] = test: Sedative activity in Swiss albino mouse assessed as reduction on spontaneous locomotor activity at 30 mg/kg, ip administered 30 mins before test measured for 6 mins; assay type: ADME, organism-based; set-up: dose 30 mg/kg, route intraperitoneal; conditions: in vivo, 0.1 h; procedure, shortened: as §5
Mus musculus [24] = organism: Mus musculus; conditions: Swiss albino, 20 mg/kg; remark: listed apart in the source
Mus musculus [25] = test: Antidepressant activity in Swiss albino mouse assessed as reduction of immobility time at 10 mg/kg, ip administered 30 mins before test by forced swimming test; assay type: functional; conditions: route intraperitoneal; procedure, shortened: as §3
Mus musculus [26] = organism: Mus musculus; conditions: Swiss albino, 20 mg/kg; remark: listed apart in the source
Mus musculus [27] = test: Sedative activity in Swiss albino mouse assessed as reduction on spontaneous locomotor activity at 20 mg/kg, ip administered 30 mins before test measured for 30 mins; assay type: ADME, organism-based; set-up: dose 20 mg/kg, route intraperitoneal; conditions: in vivo, 0.5 h; procedure, shortened: as §5
Mus musculus [28] = organism: Mus musculus; conditions: Swiss albino, 20 mg/kg; remark: listed apart in the source
Mus musculus [29] = organism: Mus musculus; conditions: Swiss albino, 20 mg/kg; remark: listed apart in the source
Mus musculus [30] = test: Sedative activity in Swiss albino mouse assessed as reduction on spontaneous locomotor activity at 30 mg/kg, ip administered 30 mins before test measured for 30 mins; assay type: ADME, organism-based; set-up: dose 30 mg/kg, route intraperitoneal; conditions: in vivo, 0.5 h; procedure, shortened: as §5

5-hydroxytryptamine receptor 2A, sequence (P14842 whole entry): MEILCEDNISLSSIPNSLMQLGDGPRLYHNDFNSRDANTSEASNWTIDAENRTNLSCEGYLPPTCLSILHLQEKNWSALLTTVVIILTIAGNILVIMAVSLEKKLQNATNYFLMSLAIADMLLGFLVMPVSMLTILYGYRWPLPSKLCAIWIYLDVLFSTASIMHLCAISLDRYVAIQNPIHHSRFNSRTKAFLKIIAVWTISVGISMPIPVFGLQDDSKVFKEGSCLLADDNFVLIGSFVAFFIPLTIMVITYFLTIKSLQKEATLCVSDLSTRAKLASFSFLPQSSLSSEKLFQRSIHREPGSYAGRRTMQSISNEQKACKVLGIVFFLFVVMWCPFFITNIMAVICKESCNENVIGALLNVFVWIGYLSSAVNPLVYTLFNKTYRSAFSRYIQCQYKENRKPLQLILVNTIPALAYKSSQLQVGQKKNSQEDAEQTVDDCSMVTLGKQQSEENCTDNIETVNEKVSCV
D(2) dopamine receptor, sequence (P61169 whole entry): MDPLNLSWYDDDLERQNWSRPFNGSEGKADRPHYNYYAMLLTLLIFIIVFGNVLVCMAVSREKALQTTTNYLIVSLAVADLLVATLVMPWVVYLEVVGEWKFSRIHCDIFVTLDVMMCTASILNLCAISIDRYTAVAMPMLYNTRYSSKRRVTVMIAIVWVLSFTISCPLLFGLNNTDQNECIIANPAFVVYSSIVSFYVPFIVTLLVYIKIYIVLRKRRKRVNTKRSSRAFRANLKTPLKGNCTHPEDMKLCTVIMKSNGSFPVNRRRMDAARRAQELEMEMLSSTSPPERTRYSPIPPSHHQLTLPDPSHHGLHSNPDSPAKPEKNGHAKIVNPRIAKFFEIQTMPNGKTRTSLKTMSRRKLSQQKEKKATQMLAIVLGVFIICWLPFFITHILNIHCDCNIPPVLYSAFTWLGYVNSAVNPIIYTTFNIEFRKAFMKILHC

## Cn1c(=O)c2c(nc3n(CCCN4CCN(c5cccc(Cl)c5)CC4)ccn23)n(C)c1=O
[1]
  Ki: > 1000 nM
D(2) dopamine receptor
  Ki: > 1000 nM
[2]
  Ki: 91.5 nM

## COc1ccccc1N1CCN(CCCn2c(C)cn3c4c(=O)n(C)c(=O)n(C)c4nc23)CC1
Rattus norvegicus [3]
  Activity: inactive
Mus musculus [4]
  deltaT: -0.4 °C
[1]
  Ki: 16.8 nM
Mus musculus [5]
  deltaT: -0.3 °C
Mus musculus [6]
  deltaT: -0.9 °C
D(2) dopamine receptor
  Ki: 345 nM
Mus musculus [7]
  deltaT: -1 °C
Mus musculus [8]
  deltaT: -0.4 °C
Mus musculus [9]
  deltaT: -0.2 °C
Mus musculus [10]
  deltaT: -0.9 °C
Mus musculus [11]
  Activity: Dose-dependent effect
Mus musculus [12]
  deltaT: -0.6 °C
Rattus norvegicus [13]
  Activity: inactive
[2]
  Ki: > 1000 nM
Mus musculus [14]
  deltaT: -0.5 °C
Mus musculus [15]
  deltaT: -0.1 °C

## Cn1c(=O)c2c(nc3n2CC(C(=O)NCCN2CCN(c4ccccc4)CC2)N3)n(C)c1=O (stereo not given)
[1]
  Ki: > 1000 nM

## Cn1c(=O)c2c(nc3nc(NCCCN4CCN(c5ccccc5)CC4)c(Br)cn32)n(C)c1=O
[2]
  Ki: 297 nM

## COc1ccccc1N1CCN(CCCn2c(-c3ccccc3)cn3c4c(=O)n(C)c(=O)n(C)c4nc23)CC1
Mus musculus [16]
  Activity: 169.3 s
Mus musculus [4]
  deltaT: -0.7 °C
[1]
  Ki: 5.6 nM
Mus musculus [17]
  Activity: 172 s
D(2) dopamine receptor
  Ki: 143 nM
Mus musculus [7]
  deltaT: -0.9 °C
Mus musculus [9]
  deltaT: -0.5 °C
Mus musculus [10]
  deltaT: -2 °C
Mus musculus [11]
  Activity: Dose-dependent effect
Mus musculus [12]
  deltaT: -0.6 °C
Mus musculus [18]
  Activity: 3.5
Mus musculus [19]
  Activity: 3.2
[2]
  Ki: > 1000 nM
Mus musculus [14]
  deltaT: -0.6 °C
Mus musculus [15]
  deltaT: 0 °C

## COc1ccccc1N1CCN(CCCN2CCCn3c2nc2c3c(=O)n(C)c(=O)n2C)CC1
[1]
  Ki: 2.8 nM
[2]
  Ki: 486 nM

## COc1ccccc1N1CCN(CCCn2ccn3c4c(=O)n(C)c(=O)n(C)c4nc23)CC1
Mus musculus [20]
  deltaT: -1.8 °C
Mus musculus [21]
  Activity: 353.4
Mus musculus [22]
  deltaT: -0.9 °C
Mus musculus [16]
  Activity: 104.8 s
Mus musculus [23]
  Activity: 198
[1]
  Ki: 25.4 nM
Mus musculus [24]
  deltaT: -1.1 °C
Mus musculus [17]
  Activity: 101.3 s
Mus musculus [25]
  Activity: 134.2 s
D(2) dopamine receptor
  Ki: 839 nM
Mus musculus [26]
  deltaT: -1.3 °C
Mus musculus [27]
  Activity: 925.8
Mus musculus [10]
  deltaT: -0.7 °C
Mus musculus [11]
  Activity: Dose-dependent effect
Mus musculus [28]
  deltaT: -1 °C
Mus musculus [29]
  deltaT: -0.5 °C
Mus musculus [12]
  deltaT: -0.3 °C
Mus musculus [18]
  Activity: 2.5
Mus musculus [19]
  Activity: 2.5
Mus musculus [30]
  Activity: 567.6
[2]
  Ki: > 1000 nM
Mus musculus [14]
  deltaT: -0.6 °C
